Measured values as given in publication PMC3957490 (Neuron, 2014).

Assays:
Assay type in all cases: cell-based
[1] = target: T1, 2AC1/2AC2 (tagged GluN1/GluN2A) (Rattus norvegicus, UniProt P35439+Q00959); experiment: two-electrode voltage clamp, Xenopus oocytes
In short: (§1)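 Oocytes injected with about 10 ng total cRNA of rat GluN1-1a plus wild-type or C1/C2-tagged GluN2 (tagged at 1:6:6); two-electrode voltage clamp. GluN2A-selective antagonists: 100 μM glutamate + 3 μM glycine. Divalent metal inhibitor: 50 μM glutamate + 50 μM glycine, −20 mV, kept below 300 nM, pH 7.3 (also 7.8, 6.8). GluN2B-selective antagonists: 100 μM glutamate + 50 μM glycine, −40 mV. IC50 from fitted concentration-response data, mean ± SEM over N oocytes.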

[2] = target: T2, wt 2A/2A (wild type GluN1/GluN2A) (Rattus norvegicus, UniProt P35439+Q00959); experiment: two-electrode voltage clamp, Xenopus oocytes
In short: as §1

[3] = target: T3, 2AC1/2BAC2 (GluN1/GluN2A/GluN2B triheteromer) (Rattus norvegicus, UniProt P35439+Q00959+Q00960); experiment: two-electrode voltage clamp, Xenopus oocytes
[4] = target: 2BAC1/2BAC2 (tagged GluN1/GluN2B with GluN2A CTD) (Rattus norvegicus, UniProt P35439+Q00960); experiment: whole-cell patch clamp, HEK293 cells; conditions: agonist; […] glutamate, […] glycine
[5] = target: T1, 2AC1/2AC2 (tagged GluN1/GluN2A); experiment: whole-cell patch clamp, HEK293 cells; conditions: agonist; […] glutamate, […] glycine
[6] = target: wt 2B/2B (wild type GluN1/GluN2B) (Rattus norvegicus, UniProt P35439+Q00960); experiment: whole-cell patch clamp, HEK293 cells; conditions: agonist; […] glutamate, […] glycine
[7] = target: T3, 2AC1/2BAC2 (GluN1/GluN2A/GluN2B triheteromer); experiment: whole-cell patch clamp, HEK293 cells; conditions: agonist; […] glutamate, […] glycine
[8] = target: T2, wt 2A/2A (wild type GluN1/GluN2A); experiment: whole-cell patch clamp, HEK293 cells; conditions: agonist; […] glutamate, […] glycine

T1 sequence (Q00959 23-1464, other chains not shown): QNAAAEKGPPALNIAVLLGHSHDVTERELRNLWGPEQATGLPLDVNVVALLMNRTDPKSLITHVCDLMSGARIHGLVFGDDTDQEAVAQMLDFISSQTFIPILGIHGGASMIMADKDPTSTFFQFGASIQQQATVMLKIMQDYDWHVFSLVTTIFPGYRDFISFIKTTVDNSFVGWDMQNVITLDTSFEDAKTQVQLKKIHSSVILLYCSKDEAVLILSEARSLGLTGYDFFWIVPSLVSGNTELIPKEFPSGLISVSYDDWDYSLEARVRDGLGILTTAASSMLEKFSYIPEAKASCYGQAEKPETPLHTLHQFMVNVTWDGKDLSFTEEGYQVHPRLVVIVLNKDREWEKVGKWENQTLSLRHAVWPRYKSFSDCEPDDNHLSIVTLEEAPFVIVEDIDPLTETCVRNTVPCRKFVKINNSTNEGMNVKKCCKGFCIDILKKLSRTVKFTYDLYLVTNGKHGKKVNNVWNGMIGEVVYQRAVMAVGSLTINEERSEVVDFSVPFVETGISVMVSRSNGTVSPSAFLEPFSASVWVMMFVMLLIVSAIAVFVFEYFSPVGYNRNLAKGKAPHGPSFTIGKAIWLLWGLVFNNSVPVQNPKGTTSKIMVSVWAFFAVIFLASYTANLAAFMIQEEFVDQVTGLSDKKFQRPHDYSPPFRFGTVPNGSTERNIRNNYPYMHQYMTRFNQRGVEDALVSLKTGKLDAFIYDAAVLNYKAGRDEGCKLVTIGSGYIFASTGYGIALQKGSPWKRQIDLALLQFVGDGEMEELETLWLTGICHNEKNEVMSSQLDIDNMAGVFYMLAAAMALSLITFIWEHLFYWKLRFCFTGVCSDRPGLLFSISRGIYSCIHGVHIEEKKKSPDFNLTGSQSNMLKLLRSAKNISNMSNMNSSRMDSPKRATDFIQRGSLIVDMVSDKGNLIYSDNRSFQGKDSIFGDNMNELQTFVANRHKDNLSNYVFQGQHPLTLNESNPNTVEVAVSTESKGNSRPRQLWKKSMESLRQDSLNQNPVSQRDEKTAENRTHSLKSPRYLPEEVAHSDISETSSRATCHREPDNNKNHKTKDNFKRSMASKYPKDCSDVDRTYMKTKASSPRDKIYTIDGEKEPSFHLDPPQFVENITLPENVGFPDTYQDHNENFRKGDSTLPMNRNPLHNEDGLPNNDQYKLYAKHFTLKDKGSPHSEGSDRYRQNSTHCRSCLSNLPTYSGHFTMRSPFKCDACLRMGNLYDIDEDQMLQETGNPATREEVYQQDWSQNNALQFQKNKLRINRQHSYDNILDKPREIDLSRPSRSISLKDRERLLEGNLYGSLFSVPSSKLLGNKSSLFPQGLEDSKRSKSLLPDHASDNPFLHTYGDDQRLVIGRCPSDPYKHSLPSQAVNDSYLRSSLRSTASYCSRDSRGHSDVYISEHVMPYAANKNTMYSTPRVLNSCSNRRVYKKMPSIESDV
T3 sequence (Q00959 23-1464, other chains not shown): as above
T2 sequence (Q00959 23-1464, other chains not shown): as above

Row | Structure (SMILES) | IC50 [1] | IC50 [2] | IC50 [3] | Brief glutamate activation (5 ms) / τweighted [4] | Brief glutamate activation (5 ms) / τweighted [5] | Brief glutamate activation (5 ms) / τweighted [6] | Brief glutamate activation (5 ms) / τweighted [7] | Brief glutamate activation (5 ms) / τweighted [8]
1 | O=C(NNC(=O)c1ccc(CNS(=O)(=O)c2ccc(F)c(Cl)c2)cc1)c1ccccc1 [TCN-201] | 360 ± 20 nM | 370 ± 30 nM | 1350 ± 130 nM | – | – | – | – | –
2 | N[C@@H](CCC(=O)O)C(=O)O [glutamate] | – | – | – | 274 ± 24 ms | 33 ± 2 ms | 314 ± 13 ms | 57 ± 4 ms | 32 ± 1 ms
